This note sets out measurements from ChEMBL document CHEMBL1150857, “Dendocarbins A--N, new drimane sesquiterpenes from the nudibranch Dendrodoris carbunculosa” (J Nat Prod, 2001).

Format in all cases: functional, cell-based
In experiment [1] the test system is P388. The experiment is described as follows: Cytotoxicity against adriamycin-resistant mouse P388 cells in presence of 0.1 ug/mL adriamycin.
For experiment [2], the system named is P388. The experiment is described as follows: Cytotoxicity against vincristine-resistant mouse P388 cells in absence of 0.004 ug/mL vincristine. The gist of the method: (§1)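 Murine leukemia P388 lines were tested: the drug-sensitive strain (P388/S), the adriamycin-resistant line (P388/ADR) and the vincristine-resistant line (P388/VCR). Cytotoxicity was expressed as IC50.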

Experiment [3] deals with P388. The experiment is described as follows: Cytotoxicity against vincristine-resistant mouse P388 cells in presence of 0.004 ug/mL vincristine.
For experiment [4], the system named is P388. Kind of experiment: Cytotoxicity against drug-sensitive mouse P388 cells. The procedure, abridged: as §1
Experiment [5] deals with P388. Kind of experiment: Cytotoxicity against adriamycin-resistant mouse P388 cells in absence of 0.1 ug/mL adriamycin. The gist of the method:
as §1

Molecules are shown by their SMILES. ≈ marks a conversion by molar mass, not a printed value. Some results are limits rather than exact numbers.

For orientation: IC50 means the point on the concentration scale where inhibition reaches its midpoint. In the case of `CC(=O)O[C@@H]1OC(=O)C2=CC[C@H]3C(C)(C)CCC[C@]3(C)[C@H]21`, the IC50 in experiment [1] turned out to be 10.1 µg/mL; in experiment [2] it was 10.2 µg/mL (≈ 34.9 µM); in experiment [3] it was 9 µg/mL; in experiment [4], 10.2 µg/mL (≈ 34.9 µM); in experiment [5], 8 µg/mL.
With `CC1(C)CCC[C@]2(C)C3=C(CC[C@@H]12)C(=O)O[C@@H]3O`, the IC50 in experiment [1] was 2.5 µg/mL; in experiment [2] it was 2.5 µg/mL (≈ 9.99 µM); in experiment [3], 2.5 µg/mL; in experiment [4], 3.2 µg/mL (≈ 12.8 µM); in experiment [5], 2.5 µg/mL.
Consider `CC1(C)CCC[C@]2(C)C3=C(C(=O)OC3O)[C@H](O)C[C@@H]12` (mixture of isomers) [DENDOCARBIN L/DENDOCARBIN M], for which the IC50 in experiment [1], in experiment [2], in experiment [3], in experiment [4] and in experiment [5] was above 25 µg/mL in each case.
In the case of `CC1(C)CCC[C@]2(C)[C@@H]3C(=CC[C@@H]12)C(=O)O[C@H]3O` [DENDOCARBIN A], the IC50 in experiment [1], in experiment [2], in experiment [3], in experiment [4] and in experiment [5] was above 25 µg/mL in each case.
With `CC1(C)C[C@H](O)C[C@]2(C)[C@H]3C(=O)OCC3=CC[C@@H]12` [DENDOCARBIN B], the IC50 in experiment [1] was determined as 10.5 µg/mL; in experiment [2] it was 10.2 µg/mL (≈ 40.7 µM); in experiment [3], 9 µg/mL; in experiment [4], 11.5 µg/mL (≈ 45.9 µM); in experiment [5], 7 µg/mL.
`CC1(C)CCC[C@]2(C)[C@@H]3C(=C[C@H](O)[C@@H]12)CO[C@H]3O` [DENDOCARBIN C]: the IC50 in experiment [1], in experiment [2], in experiment [3], in experiment [4] and in experiment [5] was above 25 µg/mL each time.
`CC1(C)CCC[C@]2(C)[C@H]3[C@H](O)OC(=O)[C@@]3(O)CC[C@@H]12` [DENDOCARBIN D]: the half-inhibitory concentration (IC50) was 16 µg/mL in experiment [1]; 16 µg/mL (≈ 59.6 µM) in experiment [2]; 14 µg/mL in experiment [3]; 15 µg/mL (≈ 55.9 µM) in experiment [4]; 16 µg/mL in experiment [5].
For the compound `CC1(C)[C@@H](O)CC[C@]2(C)[C@H]3C(=O)OC(=O)C3=CC[C@@H]12` [DENDOCARBIN E], the half-maximal inhibitory concentration (IC50) in experiment [1] was above 25 µg/mL; in experiment [2], 22.5 µg/mL (≈ 85.1 µM); in experiment [3], above 25 µg/mL; in experiment [4] it was above 25 µg/mL; in experiment [5], 19 µg/mL.
Consider `C[C@@]1(CO)CCC[C@]2(C)[C@H]3C(=O)OC(=O)C3=CC[C@@H]12` [DENDOCARBIN F], for which the IC50 in experiment [1] was 22 µg/mL; in experiment [2], above 25 µg/mL; in experiment [3], above 25 µg/mL; in experiment [4], above 25 µg/mL; in experiment [5], above 25 µg/mL.
As to `CC1(C)CCC[C@]2(C)[C@H]3C(=O)OC(=O)C3=C[C@H](O)[C@@H]12` [DENDOCARBIN G], the concentration for half-maximal inhibition (IC50) in experiment [1], in experiment [2], in experiment [3], in experiment [4] and in experiment [5] was above 25 µg/mL throughout.
For `CC1(C)CCC[C@]2(C)[C@H]3C(=O)OC(=O)C3=CC[C@@H]12` [DENDOCARBIN H], the IC50 in experiment [1] is 10.5 µg/mL; in experiment [2], 10.1 µg/mL (≈ 40.7 µM); in experiment [3], 8 µg/mL; in experiment [4] it was 10.8 µg/mL (≈ 43.5 µM); in experiment [5] it was 10.1 µg/mL.
Consider `CCOC1OC(=O)C2=C1[C@@H](O)C[C@H]1C(C)(C)CCC[C@]21C` (stereo not given in full) [DENDOCARBIN I], for which the IC50 was 10 µg/mL in experiment [1]; 10.2 µg/mL (≈ 34.6 µM) in experiment [2]; 10.2 µg/mL in experiment [3]; 10 µg/mL (≈ 34 µM) in experiment [4]; 8 µg/mL in experiment [5].
On to `CCO[C@H]1OC(=O)C2=C1[C@@]1(C)CCCC(C)(C)[C@@H]1C[C@H]2O` [DENDOCARBIN J], for which the IC50 in experiment [1] stood at 8 µg/mL; in experiment [2], 4 µg/mL (≈ 13.6 µM); in experiment [3] it was 4 µg/mL; in experiment [4] it was 17 µg/mL (≈ 57.7 µM); in experiment [5], 11 µg/mL.
Regarding `CCO[C@@H]1OC(=O)C2=C1[C@@]1(C)CCCC(C)(C)[C@@H]1C[C@H]2O` [DENDOCARBIN K], the IC50 in experiment [1] amounted to 10.5 µg/mL; in experiment [2], 10.5 µg/mL (≈ 35.7 µM); in experiment [3], 9 µg/mL; in experiment [4], 10.5 µg/mL (≈ 35.7 µM); in experiment [5] it was 9 µg/mL.
Regarding `CC1(C)CCC[C@]2(C)[C@H]3[C@H](O)OC[C@]34O[C@@H]4[C@H](O)[C@@H]12` [DENDOCARBIN N], the IC50 in experiment [1], in experiment [2], in experiment [3], in experiment [4] and in experiment [5] was above 25 µg/mL throughout.
With `CC1(C)CCC[C@]2(C)[C@@H]3C(=CC[C@@H]12)CO[C@H]3O` [ISODRIMENINOL], the IC50 is 18 µg/mL in experiment [1]; 22 µg/mL (≈ 93.1 µM) in experiment [2]; above 25 µg/mL in experiment [3]; 13 µg/mL (≈ 55 µM) in experiment [4]; 18 µg/mL in experiment [5].
